Test results published in publication PMC4363178 (Biochemical and biophysical research communications, 2015).
Peptide text beside a SMILES is read from it.

Experiments:
[1] = biological target: T1, PDZ1 of mouse ZO2 (M-ZO2PDZ1) (Mus musculus, UniProt Q9Z0U1); experiment: NMR titration; type: binding; details: for Decrease of chemical shift change of R87 relative to wild-type Cln1-C: same concentration of wild-type Cln1-C, stated jointly for the two mutants
T1 sequence (Q9Z0U1 1-102): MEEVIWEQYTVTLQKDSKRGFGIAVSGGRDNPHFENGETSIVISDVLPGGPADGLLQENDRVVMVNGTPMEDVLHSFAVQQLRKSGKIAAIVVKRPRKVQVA
Summary of the method: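 His-tag-cleaved mouse ZO2 PDZ1 from E. coli BL21(DE3), 15N-labelled in M9 medium, at 0.1 mM in pH 5.2 buffer (50mM phosphate, 50mM NaCl, 0.2mM EDTA). Unmodified peptides (>95% pure; 50 mM stock) were added stepwise up to 12:1 peptide:protein, with ≤10% total dilution. A 1H-15N HSQC was recorded at each point at 600 MHz and 298K. Composite shift = {[δHN]^2 + [0.17 δN]^2}^1/2.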

[2] = biological target: PDZ1 domain of mouse ZO2 (M-ZO2PDZ1) (mouse) (UniProt Q9Z0U1); experiment: NMR titration
PDZ1 domain of mouse ZO2 (M-ZO2PDZ1) (mouse), sequence (Q9Z0U1 1-104): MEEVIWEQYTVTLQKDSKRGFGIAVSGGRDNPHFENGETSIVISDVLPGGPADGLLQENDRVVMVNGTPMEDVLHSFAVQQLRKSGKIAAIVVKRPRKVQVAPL

Row | Kd [1] [µM] | Decrease of chemical shift change of R87 relative to wild-type Cln1-C [1] [fold] | Compound | also measured
1 | 150 ± 50 | – | CC[C@H](C)[C@H](N)C(=O)N[C@@H](CC(C)C)C(=O)N[C@@H](CCCNC(=N)N)C(=O)N[C@@H](CCCCN)C(=O)N[C@@H](CCCNC(=N)N)C(=O)N[C@@H](CCC(=O)O)C(=O)N[C@@H](Cc1ccc(O)cc1)C(=O)N[C@H](C(=O)O)C(C)C [PMP22-YV] (H-ILRKREYV-OH) | –
2 | – | 22 | PSSGKDAA [Cln1-C-AA] | –
3 | – | 22 | PSSGKDVY [Cln1-C-VY] | –
4 | – | – | mutant PMP22 C-terminal peptide PMP22-M1 (ILRKREYV) | Kd [2]: 150 µM
5 | 500 ± 250 | – | C[C@H](NC(=O)[C@H](Cc1ccc(O)cc1)NC(=O)[C@H](CC(=O)O)NC(=O)[C@H](CCCCN)NC(=O)CNC(=O)[C@H](CO)NC(=O)[C@H](CO)NC(=O)[C@@H]1CCCN1)C(=O)O [Cln1-C-YA] (H-PSSGKDYA-OH) | –
